Most compounds without a hit are left out; they make up all but 3.6% or so of the library.
SR-BI HDL uptake = mouse SR-BI HDL lipid transfer inhibition; inhibition, % at 12.5 µM; Q61009; AID 488896; hit rate 0.96% among 320,000; ldlA[mSR-BI] CHO cells, DiI-HDL uptake fluorescence, 3 h;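 active = mean replicate inhibition of at least 70% and a set share of replicates each scoring 70 or more; inconclusive = meets just one of the two criteria; inactive = fails both criteria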
Target sequence (Q61009 whole entry, looked up): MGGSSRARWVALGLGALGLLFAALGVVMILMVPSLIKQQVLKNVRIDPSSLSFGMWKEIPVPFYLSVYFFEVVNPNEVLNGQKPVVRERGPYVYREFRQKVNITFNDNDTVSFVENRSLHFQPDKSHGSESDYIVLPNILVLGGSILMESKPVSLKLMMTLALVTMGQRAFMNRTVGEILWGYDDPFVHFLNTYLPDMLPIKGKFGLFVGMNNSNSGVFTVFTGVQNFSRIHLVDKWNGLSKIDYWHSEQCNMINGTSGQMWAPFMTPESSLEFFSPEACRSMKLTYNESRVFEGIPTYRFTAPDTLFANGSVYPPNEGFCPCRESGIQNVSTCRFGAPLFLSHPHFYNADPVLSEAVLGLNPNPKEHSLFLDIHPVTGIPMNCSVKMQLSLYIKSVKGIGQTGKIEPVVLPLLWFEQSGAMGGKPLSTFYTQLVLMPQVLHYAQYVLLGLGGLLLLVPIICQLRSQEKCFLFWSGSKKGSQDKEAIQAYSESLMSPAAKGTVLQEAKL
SR-BI DiI-HDL act = enhances SR-BI lipid uptake from DiI-HDL. CHO ldlA[mSR-BI] cells, DiI-HDL uptake fluorescence, 3 h; 100 = double the neutral-control signal. activation, % at 12.5 µM. hit rate 0.096% among 320,000;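 active = mean replicate activation of at least 60% and every replicate at or above 60%; inconclusive = mean or all-replicate condition met, but not both; inactive = mean below 60% and not all replicates reaching 60%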
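System: LDL receptor-deficient CHO ldlA cells overexpressing murine SR-BI | Timing: 3 h uptake period with compound, 37 °C | Medium: HEPES-buffered (25 mM, pH 7.4) F12 plus 0.5% BSA | Dosing: Single-point compound dose | Signal: Bottom-read fluorescence, 550/595 nm | Read-out: Retained DiI signal reflecting DiI-HDL uptake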
HSF-1 act = increases HSF-1 driven luciferase reporter signal | NIH3T3-HGL HSF-1 luciferase reporter, MG132, 8 h; 100% = twice DMSO control signal | activation, % at 9 µM | hit rate 1.7% among 300,000;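 active = mean replicate activation of at least 50% with a set share of replicates each reaching 50%; inconclusive = only one of those two conditions met; inactive = mean below 50% and too few replicates reaching it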
Wnt act = Wnt/beta-catenin pathway activation; Wnt/beta-catenin reporter cell assay, activator, plate reader; hit rate 1.2% among 300,000; activation, % at 9.35 µM; in the data active = activation above about 30%, passing the limit was not always enough; inconclusive = no clear call, values can overlap the other calls
MITF TRPM1 HTS = increases MITF-driven TRPM1 promoter luciferase signal. SK-MEL-5 TRPM1-promoter luciferase, 24 h; % of positive control, neutral wells = 0. activation, % at 12.5 µM. hit rate 0.75% among 300,000. AID 588334;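 active = mean activation of at least 80% with every replicate also reaching 80%; inconclusive = mean reaches 80% but some replicate falls short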
Numbers stand for hits; 0 = inactive; ? = inconclusive; - = no result shown.

SMILES | SR-BI HDL uptake | SR-BI DiI-HDL act | HSF-1 act | Wnt act | MITF TRPM1 HTS
CC(=O)N1CCN(C(C(=O)Nc2c(C)cccc2C)c2cccc(F)c2)CC1 (configuration not stated) | - | - | - | 0 | -
CC(C)(C)n1ncc2c(=O)n(CC(=O)OCc3ccccc3)cnc21 | 0 | 0 | 0 | - | 0
Cn1c(=O)oc2cc(S(=O)(=O)N3CCCCC3)ccc21 | 0 | 0 | 113 | 0 | 0
S=C1NCCOc2ccccc21 | - | - | - | 0 | -
C=CCn1cnc2c(sc3nc(C)cc(C)c32)c1=O | 0 | 0 | 0 | 0 | -
O=c1[nH]c(/C=C/c2ccc(Br)cc2)nc2ccccc12 | 0 | 0 | 65 | 45 | 0
Nc1nonc1-n1nnc(C(=O)N/N=C/c2ccc(OCc3cccc(Cl)c3)cc2)c1CN1CCCCC1 | 0 | 0 | 0 | 0 | 106.3
O=C(NCCc1ccccc1)C(=O)c1cn(CC(=O)N2CCCC2)c2ccccc12 | 0 | 0 | 52 | 0 | 0
COc1cc(/C=N/NC(=O)c2ccc(NS(=O)(=O)c3cccs3)cc2)cc(OC)c1O | 0 | 0 | - | 0 | -
CCCn1c(SCc2nc3sc(C)c(C)c3c(=O)[nH]2)nc2ccccc2c1=O | 0 | 0 | 114 | - | 0
CC(C)C[C@@H](CN)NC(=O)c1nc[nH]c1C(=O)N[C@@H](C)C(=O)CNC[C@H](C)NC(=O)c1nc[nH]c1C(=O)N[C@@H](CC(=O)O)C(=O)O | 0 | 0 | - | 0 | 0
COc1cccc2c1cc1c(=O)n(CC(=O)N3CCCC3)nc(C)n12 | 0 | 0 | - | 0 | 0
CC(=O)c1ccc(NC(=O)COC(=O)C2CC3C=CC2C3)cc1 (configuration not stated) | 0 | 0 | - | 43 | 0
CCOc1ccc(-c2nnn(CC(=O)NCc3ccc(F)cc3)n2)cc1OCC | 0 | 0 | 0 | 0 | 0
COCCN1C(=O)CCC1(C)C(=O)Nc1ccc2c(c1)OCCO2 (configuration not stated) | - | - | - | 0 | -
CCN(CC(=O)Nc1ccc(NC(C)=O)cc1)C(=O)CCN1C(=O)C2CC=CCC2C1=O (configuration not stated) | 0 | 0 | - | 0 | 0
CCS(=O)(=O)N1Cc2ccccc2CC1C(=O)Nc1cccc(OC)c1 (configuration not stated) | 0 | 0 | 0 | 0 | 0
Cc1occc1C(=O)N/N=C/c1ccccc1[N+](=O)[O-] | 0 | 0 | 0 | 44 | -
O=C(/C=C/c1ccccc1Cl)Nc1cccnc1 | 0 | 0 | 58 | 0 | 0
CCN(CC)Cc1c(C(=O)N/N=C/c2cccc(OCc3cccc(Cl)c3)c2)nnn1-c1nonc1N | 0 | 0 | 57.3 | 0 | 0
C[C@@H]1COc2cc(NCCO)ccc2S(=O)(=O)N1 | - | - | - | 0 | -
COc1ccc2nc(SCc3cccc(C)c3)nc(C)c2c1 | 0 | 0 | 95 | 48 | 0
O=C(COc1ccccc1)Nc1cccc(-c2nc3cc4ccccc4cc3[nH]2)c1 | 0 | 0 | 0 | - | 106
Cc1cc2c(c(=O)o1)[C@@]1(C(=O)N(C)c3cccc(Br)c31)C1=C(CCCC1=O)O2 | - | - | - | 0 | -
Cc1ccc2nc(NCc3ccccc3)c(C=O)c(=O)n2c1 | 0 | 0 | 90.3 | 0 | 0
SMILES | SR-BI HDL uptake | SR-BI DiI-HDL act | HSF-1 act | Wnt act | MITF TRPM1 HTS
CC(=O)c1c(C)[nH]c(C(=O)Nc2ccc(S(=O)(=O)N(C)C)cc2)c1C | 0 | 0 | 0 | 0 | 0
COCC(C)NC(=O)c1noc2c1CCc1cc(OC)ccc1-2 (configuration not stated) | 0 | 0 | 71 | - | 0
COc1ccc(-c2csc(NC(=O)CSc3nc(C)cs3)n2)cc1 | 0 | 0 | 0 | - | -
O=C(COC(=O)c1cccc(NC(=O)c2ccco2)c1)c1ccc(Br)cc1 | 0 | 0 | 0 | 43 | -
CCCCOCC1CN(CCCC)S(=O)(=O)c2c(cccc2N2CCCCC2)O1 (configuration not stated) | - | - | - | 0 | -
CCOc1ccccc1-c1nc(-c2ccc(NC(=O)Cc3ccc(OC)cc3)cc2)no1 | 98.9 | 0 | 0 | - | 0
Cc1cc(C(=O)COC(=O)c2ccc(Br)o2)c(C)n1C | 0 | 0 | ? | 0 | 111
COc1ccc2[nH]c(=O)c(CN(Cc3ccccc3)C(=S)NCC3CCCO3)cc2c1 (configuration not stated) | 0 | 0 | 0 | 0 | 0
Cc1ccc([C@@H]2C[C@H]3[C@@H](CN2S(=O)(=O)c2ccc(Cl)cc2)C(=O)C[C@@H](c2ccc(C)cc2)N3S(=O)(=O)c2ccc(Cl)cc2)cc1 | - | - | - | 0 | -
CN(C(=O)c1ccco1)c1nnc(-c2ccc(F)cc2)s1 | - | - | 0 | 0 | 100
CCCNC(=O)C1(C)CCCN(Cc2ccc(C)cc2)C1 (configuration not stated) | - | - | - | 0 | -
c1ccc(Nc2c(-c3ccco3)nc3ccccn23)cc1 | 0 | 0 | 80.5 | 0 | 0
COc1ccc(C2CC(=O)C(c3ccccc3OC)=CN2Cc2ccccc2)cc1 (configuration not stated) | - | - | - | 0 | -
CC(=O)c1coc2c1cc(O)c1ccccc12 | 0 | 0 | 0 | 0 | -
COc1cc2c(cc1NC(=O)c1cc(-c3ccncc3)nc3ccccc13)oc1ccccc12 | 82.9 | 0 | 0 | 0 | 0
COc1ccc(/C=C/C(=O)Nc2ccccc2)cc1OC | 0 | 0 | 0 | 0 | 90
COc1ccc(/C=C/c2nc3sc4c(c3c(=O)o2)CCC4)cc1 | 0 | 0 | 0 | - | 0
CCOC(=O)C1CCCN(CC(=O)Nc2c(C(=O)OC)[nH]c3ccccc23)C1 (configuration not stated) | 0 | 0 | 60 | - | -
Cc1ccc(Sc2ncccc2O)cc1 | 0 | 0 | 0 | 69 | 0
